Active and inactive are the calls of the source. No cut-off for these calls is given here.
Key:
[1] = target: Dual specificity protein kinase CLK2 (Homo sapiens) (UniProt P49760); conditions: 10 uM
[2] = target: Dual specificity protein kinase CLK1 (Homo sapiens) (UniProt P49759); assay: Inhibition of recombinant CLK1-mediated SR 9G8 protein phosphorylation at 10 uM after 30 mins by SDS-PAGE followed by autoradiography
Procedure, shortened: (§1)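 Recombinant SR protein 9G8 (87 ng) phosphorylated by each kinase, diluted to equal specific activity toward RS peptide. 15 μM [γ-33P]ATP, 30 min at 30 C, with or without 10 μM inhibitor. Reaction stopped in loading buffer; SDS-PAGE and autoradiography.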

[3] = target: Dual specificity protein kinase CLK1 (Homo sapiens) (UniProt P49759); assay: Inhibition of CLK1 transfected in human HeLa cells assessed as increase in exon inclusion ratio after 24 hrs by RT-PCR analysis; type: cell-based
Procedure, shortened: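 HeLa cells were transfected with […], with kinase-dead CLK1/K190R as comparator. Inhibitors at varying doses were added 3 h post-transfection, with 0.5% DMSO final in all cultures. Cells were harvested 24 h post-transfection, total RNA was extracted, and E1A splicing products were analysed by RT-PCR. Isoform molar ratios were measured by Bioanalyzer to give the exon inclusion ratio. Three independent samples were used.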

[4] = target: Dual specificity protein kinase CLK3 (Homo sapiens) (UniProt P49761); assay: Inhibition of CLK3-mediated SRp55 protein phosphorylation in TNFalpha-stimulated human HMEC1 cells after 1 hr by Western blot analysis; type: cell-based
Procedure, shortened: (§2)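 HMEC-1 cells grown in endothelial medium with 5% FCS at 37 C, 5% CO2. Serum-starved 1 h in basal medium, pretreated 1 h with inhibitor at varying concentrations, then stimulated with 10 ng/mL TNF-alpha. Lysed 2 min after stimulation. Phospho-SRp75 and phospho-SRp55 detected by Western blot with mAb1H4, GAPDH as loading control, quantified by densitometry. At least 3 independent experiments.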

[5] = target: Dual specificity protein kinase CLK4 (Homo sapiens) (UniProt Q9HAZ1); conditions: 10 uM
[6] = target: T1, Dual specificity tyrosine-phosphorylation-regulated kinase 3 (Homo sapiens) (UniProt O43781); assay: Inhibition of recombinant DYRK3-mediated SR 9G8 protein phosphorylation at 10 uM after 30 mins by SDS-PAGE followed by autoradiography
T1 sequence (whole entry): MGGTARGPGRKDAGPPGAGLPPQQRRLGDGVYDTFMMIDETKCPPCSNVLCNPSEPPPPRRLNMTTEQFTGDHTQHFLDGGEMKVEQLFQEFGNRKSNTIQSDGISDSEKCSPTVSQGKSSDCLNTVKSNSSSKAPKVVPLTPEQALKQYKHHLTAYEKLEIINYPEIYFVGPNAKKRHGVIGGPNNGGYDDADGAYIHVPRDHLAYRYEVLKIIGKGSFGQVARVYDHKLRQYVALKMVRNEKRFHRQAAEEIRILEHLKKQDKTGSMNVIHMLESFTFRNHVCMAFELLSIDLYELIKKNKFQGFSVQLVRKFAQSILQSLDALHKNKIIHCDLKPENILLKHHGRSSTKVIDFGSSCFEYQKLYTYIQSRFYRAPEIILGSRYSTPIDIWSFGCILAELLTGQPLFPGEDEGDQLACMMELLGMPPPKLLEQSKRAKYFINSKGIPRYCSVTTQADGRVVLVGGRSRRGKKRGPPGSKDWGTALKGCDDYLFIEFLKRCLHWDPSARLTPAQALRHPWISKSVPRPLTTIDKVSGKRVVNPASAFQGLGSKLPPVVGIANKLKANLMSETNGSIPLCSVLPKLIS
Procedure, shortened: as §1

[7] = target: Dual specificity protein kinase CLK3 (Mus musculus, UniProt O35492); assay: Inhibition of mouse recombinant GST-tagged CLK3 using GRSRSRSRSRSR as substrate
Procedure, shortened: (§3)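 Mouse GST-fusion CLK1 or CLK3 expressed in E. coli. Assay buffer A (Tris-HCl pH 7.5, MgCl2, EGTA, DTT, heparin) plus 0.15 mg/mL BSA. RS peptide 1 μg/assay, 15 μM ATP final, 30 C. Blank subtracted; activity expressed as percent of activity without inhibitor. DMSO controls. Concentration range up to 10 μM.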

[8] = target: Dual specificity protein kinase CLK1 (Mus musculus, UniProt P22518); assay: Inhibition of mouse recombinant GST-tagged CLK1 using GRSRSRSRSRSR as substrate
Procedure, shortened: as §3

[9] = target: Dual specificity protein kinase CLK3 (Homo sapiens) (UniProt P49761); assay: Inhibition of CLK3-mediated SRp75 protein phosphorylation in TNFalpha-stimulated human HMEC1 cells after 1 hr by Western blot analysis; type: cell-based
Procedure, shortened: as §2

[10] = target: Dual specificity protein kinase CLK1 (Homo sapiens) (UniProt P49759); assay: Inhibition of CLK1-mediated SRp55 protein phosphorylation in TNFalpha-stimulated human HMEC1 cells after 1 hr by Western blot analysis; type: cell-based
Procedure, shortened: as §2

[11] = target: Dual specificity tyrosine-phosphorylation-regulated kinase 1A (Rattus norvegicus, UniProt Q63470); assay: Inhibition of rat recombinant GST-tagged DYRK1A using KKISGRLSPIMTEQ as substrate and [gamma32]-ATP after 30 mins by scintillation counting
Procedure, shortened: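 GST fusion kinases expressed in E. coli and purified on glutathione-agarose; DYRK1A is rat, DYRK2 is human. Assay buffer A (25 mM Tris-HCl pH 7.5, 10 mM MgCl2, 1 mM EGTA, 1 mM DTT, 50 μg/mL heparin) plus 0.15 mg/mL BSA. Product captured on P81 paper, washed in 1% phosphoric acid, scintillation counted. Activity expressed as percent of uninhibited control.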

Sus scrofa = species on record: Sus scrofa; assay: Inhibition of pig brain CK1 delta/epsilon using RRKHAAIGpSAYSITA as substrate at 10 uM
Procedure, shortened: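 Native CK1δ/ε from porcine brain, assayed in 3-fold diluted buffer C with 25 μM CKS peptide substrate. 15 μM ATP final, 30 C. Activity is percent of uninhibited control after blank subtraction, with DMSO controls. Inhibitor tested over a range of concentrations up to 10 μM.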

[12] = target: Dual specificity protein kinase CLK1 (Homo sapiens) (UniProt P49759); assay: Inhibition of CLK1-mediated SRp75 protein phosphorylation in TNFalpha-stimulated human HMEC1 cells after 1 hr by Western blot analysis; type: cell-based
Procedure, shortened: as §2

[13] = target: Glycogen synthase kinase-3 (Sus scrofa, UniProt B2LUN4+I6LNT8); assay: Inhibition of pig brain GSK-3alpha/beta using YRRAAVPPSPSLSRHSSPHQSpEDEEE as substrate
Procedure, shortened: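 Compounds were tested at various concentrations, the highest being 10 μM, with DMSO dilution controls. Blanks were subtracted and activity was expressed as percent of the uninhibited maximum.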

[14] = target: T2, Dual specificity tyrosine-phosphorylation-regulated kinase 2 (Homo sapiens) (UniProt Q92630); conditions: 10 uM
T2 sequence (whole entry): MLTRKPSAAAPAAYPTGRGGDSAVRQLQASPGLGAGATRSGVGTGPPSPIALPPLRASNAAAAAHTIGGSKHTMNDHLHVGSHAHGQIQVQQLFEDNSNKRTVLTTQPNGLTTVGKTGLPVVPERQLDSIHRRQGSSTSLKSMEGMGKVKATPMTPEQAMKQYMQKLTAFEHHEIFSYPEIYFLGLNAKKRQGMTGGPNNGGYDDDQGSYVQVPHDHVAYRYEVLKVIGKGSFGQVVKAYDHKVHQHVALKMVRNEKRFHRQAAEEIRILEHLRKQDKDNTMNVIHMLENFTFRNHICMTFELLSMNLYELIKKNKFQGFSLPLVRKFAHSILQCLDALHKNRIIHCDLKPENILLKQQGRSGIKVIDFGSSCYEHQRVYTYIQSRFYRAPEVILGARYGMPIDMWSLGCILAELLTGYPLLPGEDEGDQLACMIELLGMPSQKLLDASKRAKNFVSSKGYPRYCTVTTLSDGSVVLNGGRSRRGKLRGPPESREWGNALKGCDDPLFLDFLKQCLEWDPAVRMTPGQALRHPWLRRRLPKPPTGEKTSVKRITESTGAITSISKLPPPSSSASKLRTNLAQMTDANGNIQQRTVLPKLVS

Sequence of Dual specificity protein kinase CLK1 (Homo sapiens) (P49759 whole entry, looked up, canonical isoform): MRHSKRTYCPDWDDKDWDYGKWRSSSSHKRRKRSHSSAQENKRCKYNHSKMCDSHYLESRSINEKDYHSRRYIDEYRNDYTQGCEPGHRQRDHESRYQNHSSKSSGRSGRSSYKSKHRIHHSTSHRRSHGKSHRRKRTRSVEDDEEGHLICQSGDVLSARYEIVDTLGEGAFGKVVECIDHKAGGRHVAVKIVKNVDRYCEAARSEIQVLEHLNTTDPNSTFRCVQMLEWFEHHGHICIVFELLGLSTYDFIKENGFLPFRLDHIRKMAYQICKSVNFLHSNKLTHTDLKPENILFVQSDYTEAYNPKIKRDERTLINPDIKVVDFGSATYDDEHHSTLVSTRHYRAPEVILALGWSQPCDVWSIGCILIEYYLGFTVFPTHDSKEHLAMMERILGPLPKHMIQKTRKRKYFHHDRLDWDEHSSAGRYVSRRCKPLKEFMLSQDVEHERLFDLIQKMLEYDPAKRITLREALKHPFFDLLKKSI
Sequence of Dual specificity protein kinase CLK3 (Homo sapiens) (P49761 whole entry, looked up): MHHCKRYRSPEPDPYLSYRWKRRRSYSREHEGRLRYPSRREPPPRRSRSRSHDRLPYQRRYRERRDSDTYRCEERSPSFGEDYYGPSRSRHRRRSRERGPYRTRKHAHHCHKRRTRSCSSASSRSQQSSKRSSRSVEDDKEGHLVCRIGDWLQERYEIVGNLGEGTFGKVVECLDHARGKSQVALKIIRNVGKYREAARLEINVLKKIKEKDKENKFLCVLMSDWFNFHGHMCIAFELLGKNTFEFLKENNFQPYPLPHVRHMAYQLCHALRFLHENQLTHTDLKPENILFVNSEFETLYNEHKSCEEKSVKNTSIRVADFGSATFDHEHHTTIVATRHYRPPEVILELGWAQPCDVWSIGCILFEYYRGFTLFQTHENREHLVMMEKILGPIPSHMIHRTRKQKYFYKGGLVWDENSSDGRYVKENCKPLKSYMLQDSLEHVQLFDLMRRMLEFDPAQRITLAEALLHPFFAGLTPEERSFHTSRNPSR
Sequence of Dual specificity protein kinase CLK3 (O35492 whole entry, the tested form may be a part): as the sequence (P49761 whole entry, looked up) above, with L55I, R64H, Y83C, P86S, G99A, T484S counted along it
Sequence of Dual specificity protein kinase CLK1 (P22518 whole entry): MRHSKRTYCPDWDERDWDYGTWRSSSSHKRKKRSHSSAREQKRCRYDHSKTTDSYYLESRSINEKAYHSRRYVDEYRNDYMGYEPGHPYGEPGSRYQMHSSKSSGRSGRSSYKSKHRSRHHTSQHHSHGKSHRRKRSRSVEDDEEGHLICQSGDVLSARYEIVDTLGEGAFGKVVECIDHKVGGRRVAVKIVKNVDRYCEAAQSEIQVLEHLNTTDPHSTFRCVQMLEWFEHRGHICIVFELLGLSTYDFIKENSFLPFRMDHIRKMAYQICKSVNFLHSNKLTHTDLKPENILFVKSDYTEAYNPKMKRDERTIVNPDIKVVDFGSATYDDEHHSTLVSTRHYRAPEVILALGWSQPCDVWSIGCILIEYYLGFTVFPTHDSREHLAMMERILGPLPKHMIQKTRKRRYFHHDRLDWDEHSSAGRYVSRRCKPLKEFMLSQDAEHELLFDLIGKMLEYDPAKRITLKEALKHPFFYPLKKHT
Sequence of Dual specificity protein kinase CLK2 (Homo sapiens) (P49760 whole entry, looked up): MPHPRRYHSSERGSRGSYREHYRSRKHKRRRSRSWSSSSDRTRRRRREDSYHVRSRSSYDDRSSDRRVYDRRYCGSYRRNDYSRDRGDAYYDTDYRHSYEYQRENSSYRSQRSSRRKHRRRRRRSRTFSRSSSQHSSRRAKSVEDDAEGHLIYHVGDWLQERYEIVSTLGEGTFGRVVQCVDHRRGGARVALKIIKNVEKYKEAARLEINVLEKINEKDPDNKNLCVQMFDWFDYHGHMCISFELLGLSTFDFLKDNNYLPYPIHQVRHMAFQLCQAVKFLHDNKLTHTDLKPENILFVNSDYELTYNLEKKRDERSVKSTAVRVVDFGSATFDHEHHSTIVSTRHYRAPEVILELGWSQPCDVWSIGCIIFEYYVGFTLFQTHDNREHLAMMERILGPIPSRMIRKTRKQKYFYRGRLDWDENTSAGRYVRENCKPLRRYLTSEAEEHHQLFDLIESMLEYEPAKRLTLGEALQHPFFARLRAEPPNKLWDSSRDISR
Sequence of Dual specificity protein kinase CLK4 (Homo sapiens) (Q9HAZ1 whole entry, looked up): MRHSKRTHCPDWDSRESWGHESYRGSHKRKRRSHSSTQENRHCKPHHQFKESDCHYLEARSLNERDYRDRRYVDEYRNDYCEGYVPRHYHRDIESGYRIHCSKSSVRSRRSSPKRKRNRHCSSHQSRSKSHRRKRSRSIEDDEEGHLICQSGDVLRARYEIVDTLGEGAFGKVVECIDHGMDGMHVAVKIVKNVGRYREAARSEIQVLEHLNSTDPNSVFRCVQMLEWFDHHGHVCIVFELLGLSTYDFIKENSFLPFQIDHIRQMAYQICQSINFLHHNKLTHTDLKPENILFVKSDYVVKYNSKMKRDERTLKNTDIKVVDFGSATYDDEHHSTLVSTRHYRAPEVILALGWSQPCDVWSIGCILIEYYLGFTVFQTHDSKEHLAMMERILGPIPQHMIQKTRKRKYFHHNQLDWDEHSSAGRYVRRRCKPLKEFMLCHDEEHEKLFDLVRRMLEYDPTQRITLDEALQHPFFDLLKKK

Q: O=C1NC(Nc2ccccc2)=N/C1=C\c1ccc2c(c1)OCO2 was tested. Which inhibition [1] did it give?
A: Active

Q: What about the inhibition [2] of the same compound?
A: Active

Q: What about the “increase in exon inclusion ratio” value [3] of the same compound?
A: Dose-dependent effect

Q: And the inhibition [4]?
A: Active

Q: What about the inhibition [5] of the same compound?
A: Active

Q: What about the inhibition [6] of the same compound?
A: Active

Q: And the IC50 [7]?
A: > 10000 nM

Q: And the IC50 [8]?
A: 15 nM

Q: What about the inhibition [9] of the same compound?
A: Active

Q: And the inhibition [10]?
A: Active

Q: What about the IC50 [11] of the same compound?
A: 40 nM

Q: What about the inhibition (Sus scrofa) of the same compound?
A: inactive

Q: What about the inhibition [12] of the same compound?
A: Active

Q: What about the IC50 [13] of the same compound?
A: > 10000 nM

Q: What about the inhibition [14] of the same compound?
A: Active

— ChEMBL document CHEMBL1800025 (J Med Chem, 2011)
